Data taken from ChEMBL document CHEMBL1126902, “Synthesis, chemical reactivity, and antitumor evaluation of congeners of carmethizole hydrochloride, an experimental "acylated vinylogous carbinolamine" tumor inhibitor” (J Med Chem, 1993).

Assays:
A549 = assay: Concentration required to inhibit tumor growth in A549, human lung carcinoma (NSCLC) cell line; format: functional, cell-based
Method in brief: (§1)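 Cells grown in RPMI 1640 with 5% fetal calf serum, 5% NuSerum IV and 20 mM HEPES, seeded and allowed to adhere overnight. Compound dissolved in RPMI-1640 plus HEPES and tested over a 5 log range (10 concentrations) for 72 h. Read-out by sulforhodamine B assay. Median-effect dose derived by nonlinear regression of the concentration-effect curve.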

HT-29 = assay: Concentration required to inhibit tumor growth in HT29, human colon adenocarcinoma cell line; format: functional, cell-based; details: Homo sapiens, HT-29; method in brief: as §1
[1] = Percent increase in life span of dying mice tested in vivo at 47 mg/kg against ip implanted LOX amelanotic melanoma in mice (60-day survivors); format: functional; details: Mus musculus, 1440 h, route intraperitoneal
Method in brief: (§2)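 Female CD2F1 mice implanted ip with ascitic fluid carrying ca. 1.7×10^6 LOX amelanotic melanoma cells. Drug given ip on days 1, 5 and 9, starting 24 h after implant, dosed by exact body weight; solutions or suspensions made fresh daily. %ILS is from the median day of death of dying mice versus controls, excluding 60-day survivors.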

[2] = Percent increase in life span of dying mice tested in vivo at 94 mg/kg against ip implanted LOX amelanotic melanoma in mice (60-day survivors); format: functional; details: Mus musculus, 1440 h, route intraperitoneal
Method in brief: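 Nude CD2F1 female mice were implanted ip with ascitic fluid containing ca. 1.7×10^6 LOX amelanotic melanoma cells. Drug was given ip on days 1, 5 and 9, starting 24 h after implantation, and dosed by exact body weight. Solutions or suspensions were made fresh daily in saline plus Tween 80. %ILS was calculated from the median day of death of dying mice versus controls, excluding 60-day survivors.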

[3] = Change in tumor cell population in ip implanted LOX amelanotic melanoma in mice after administration of compound at 94 mg/kg; format: functional, Mus musculus; details: route intraperitoneal
Method in brief: (§3)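 Female CD2F1 mice were implanted ip with ascitic fluid holding ca. 1.7×10^6 LOX cells. Dosing was ip on days 1, 5 and 9, starting 24 h after implantation, by exact body weight, as a solution or suspension in saline plus Tween 80, freshly prepared daily. KE is the net log change in viable tumor cells from start to end of treatment. Bracketed KE assumes Poisson survival, with 60-day survivors tumor-free.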

[4] = Change in tumor cell population in ip implanted LOX amelanotic melanoma in mice after administration of compound at 188 mg/kg; format: functional, Mus musculus; details: route intraperitoneal; method in brief: as §3
[5] = Change in tumor cell population in ip implanted LOX amelanotic melanoma in mice after administration of compound at 23.5 mg/kg; format: functional, Mus musculus; details: route intraperitoneal; method in brief: as §3
[6] = Change in tumor cell population in ip implanted LOX amelanotic melanoma in mice after administration of compound at 47 mg/kg; format: functional, Mus musculus; details: route intraperitoneal; method in brief: as §3
[7] = Percent increase in life span of dying mice tested in vivo at 23.5 mg/kg against ip implanted LOX amelanotic melanoma in mice (60-day survivors); format: functional; details: Mus musculus, 1440 h, route intraperitoneal; method in brief: as §2
[8] = Percent increase in life span of dying mice tested in vivo at 188 mg/kg against ip implanted LOX amelanotic melanoma in mice (60-day survivors); format: functional; details: Mus musculus, 1440 h, route intraperitoneal; method in brief: as §2
[9] = Concentration required to inhibit tumor growth in […], human breast adenocarcinoma cell line; format: functional; method in brief: as §1
P388 [10] = assay: Change in tumor cell population in ip implanted P388 Leukemia in mice after administration of compound at 23.5 mg/kg; format: functional, Mus musculus; details: route intraperitoneal
Method in brief: (§4)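 Female Portage-CD2F1 mice were inoculated ip with ascitic fluid holding ca. 5.2×10^6 P388 cells. Dosing was ip on days 1-5, starting 24 h after inoculation, by average body weight, as a solution or suspension in saline plus Tween 80. KE is the net log change in viable tumor cell population from start to end of the treatment period.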

P388 [11] = assay: Change in tumor cell population in ip implanted P388 Leukemia in mice after administration of compound at 47 mg/kg; format: functional, Mus musculus; details: route intraperitoneal
Method in brief: (§5)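 P388 leukemia: ascitic fluid with ca. 5.2×10^6 cells inoculated ip into Portage-CD₂F₁ female mice. Drug given ip on days 1-5, starting 24 h after inoculation, dosed by average body weight. Vehicle was saline plus Tween 80, as a solution or suspension. KE = net log change in viable tumor cells from start to end of treatment.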

P388 [12] = assay: Change in tumor cell population in ip implanted P388 Leukemia in mice after administration of compound at 94 mg/kg; format: functional, Mus musculus; details: route intraperitoneal; method in brief: as §5
P388 [13] = assay: Percent increase in life span of dying mice tested in vivo at 23.5 mg/kg against ip implanted P388 Leukemia in mice; format: functional; details: Mus musculus, route intraperitoneal
Method in brief: (§6)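 Portage-CD2F1 female mice inoculated ip with ascitic fluid carrying ca. 5.2×10^6 P388 leukemia cells. Drug given ip daily on days 1-5, starting 24 h after inoculation, dosed by average body weight. %ILS is from the median day of death of dying mice versus controls.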

P388 [14] = assay: Percent increase in life span of dying mice tested in vivo at 47 mg/kg against ip implanted P388 Leukemia in mice; format: functional; details: Mus musculus, route intraperitoneal; method in brief: as §6
P388 [15] = assay: Percent increase in life span of dying mice tested in vivo at 94 mg/kg against ip implanted P388 Leukemia in mice; format: functional; details: Mus musculus, route intraperitoneal
Method in brief: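 Portage-CD2F1 female mice were inoculated ip with ascitic fluid containing ca. 5.2×10^6 P388 leukemia cells. Drug was given ip daily on days 1-5, starting 24 h after inoculation, and dosed by average body weight. %ILS was calculated from the median day of death of dying mice versus controls.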

P388 [16] = assay: Change in tumor cell population in ip implanted P388 Leukemia in mice after administration of compound at 11.8 mg/kg; format: functional, Mus musculus; details: route intraperitoneal; method in brief: as §4
P388 [17] = assay: Percent increase in life span of dying mice tested in vivo at 11.8 mg/kg against ip implanted P388 Leukemia in mice; format: functional; details: Mus musculus, route intraperitoneal; method in brief: as §6
[18] = Concentration required to inhibit tumor growth in PSN-1, human pancreatic carcinoma cell line; format: functional
Method in brief: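 PSN-1 pancreatic carcinoma cells exposed to compound dissolved in RPMI-1640 plus HEPES at its maximum soluble concentration for 72 h. Read-out by sulforhodamine B colorimetric assay.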

L1210 (Mus musculus) = assay: Concentration required to inhibit tumor growth in L1210, murine lymphocytic leukemia cell line

SMILES: CCCSc1nc(COC(=O)NC)c(COC(=O)NC)n1C
- IC50 (A549): 190 µM
- IC50 (HT-29): 108 µM
- ILS at 47 mg/kg [1]: 24%
- ILS at 94 mg/kg [2]: 22%
- KE [3]: 0.6
- KE [4]: -1.6
- KE [5]: 1.3
- KE [6]: 0.7
- ILS at 23.5 mg/kg [7]: 13%
- ILS at 188 mg/kg [8]: 76%
- IC50 [9]: 147 µM
- KE (P388 [10]): -0.1
- KE (P388 [11]): -1.5
- KE (P388 [12]): -3.3
- ILS at 23.5 mg/kg (P388 [13]): 40%
- ILS at 47 mg/kg (P388 [14]): 59%
- ILS at 94 mg/kg (P388 [15]): 84%
- KE (P388 [16]): -0.1
- ILS at 11.8 mg/kg (P388 [17]): 40%
- IC50 [18]: 115 µM
- IC50 (L1210 (Mus musculus)): 18 µM
